This is an account of results in PubChem BioAssay.

The nature of assay [1]: inhibitors of TNFa-induced NFkB p65 translocation, primary screen, imaging, HUVEC, MLSMR starter and 10KST1 sets (AID 438;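 active = inhibition above 20% together with a positive visual image hit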;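 also: compound added about 3h40 before a 20 min TNFalpha stimulation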;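 as to inhibition: signal is the nuclear over cytoplasmic p65 intensity ratio per well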). As to conditions: HUVEC TNFa-induced p65 nuclear translocation; cell count: measured here: nuclei count (cytotoxicity indicator), at 2.08 µM; inhibition: at 2 µM, stronger effect = higher value, 0% TNFa-plus-vehicle, 100% no-TNFa wells.
The nature of assay [2]: endothelial E-selectin expression blockers – imaging, HUVEC, immunofluorescence, MLSMR starter and 10KST1 sets, primary screen (AID 487;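 active = visually confirmed hit in the image check and inhibition above 20%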;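 as to inhibition: signal is fraction of cell area covered by stained E-selectin grains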;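 as to nuclei count: 100% = median nuclei count of all wells on the same plate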). As to conditions: HUVEC TNFalpha-induced E-selectin immunofluorescence imaging, at 2 µM; inhibition: stronger effect = higher value; nuclei count: measured here: cell number, toxicity.
Assay [3] can be described thus: Primary imaging screen for DUSP6 inhibitors that restore phospho-Erk in transfected HeLa cells, chemical complementation (AID 609;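 active = compounds giving at least 50% inhibition in the cell-based MKP-3 phosphatase rescue imaging test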;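 as to inhibition: phospho-Erk level distribution per well compared with pooled transfected vehicle control wells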). The conditions noted are these: HeLa MKP-3 transfected, phospho-Erk imaging KS statistic, at 10 µM, cells stimulated with TPA for 15 min.
For assay [4], the target named is Dual specificity protein phosphatase 6 (Homo sapiens) (UniProt Q16828). The assay is described as above. The conditions noted are these: HeLa MKP-3 transfected, phospho-Erk imaging KS statistic; at 10 µM; stronger effect = higher value; cells stimulated with TPA for 15 min.
Sequence of Dual specificity protein phosphatase 6 (Homo sapiens) (Q16828 whole entry, looked up): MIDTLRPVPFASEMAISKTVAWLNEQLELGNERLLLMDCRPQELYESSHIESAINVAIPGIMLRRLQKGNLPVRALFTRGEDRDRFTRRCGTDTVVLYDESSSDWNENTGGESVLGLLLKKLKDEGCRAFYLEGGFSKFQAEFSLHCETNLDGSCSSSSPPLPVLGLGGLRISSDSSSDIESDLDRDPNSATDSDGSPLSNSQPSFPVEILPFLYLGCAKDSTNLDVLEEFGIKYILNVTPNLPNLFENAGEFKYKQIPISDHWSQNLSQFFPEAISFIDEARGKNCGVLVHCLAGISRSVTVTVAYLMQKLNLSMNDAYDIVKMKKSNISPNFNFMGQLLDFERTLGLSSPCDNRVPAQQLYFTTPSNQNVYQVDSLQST
Assay [5] has as its target Voltage-gated potassium channel subunit beta-2 (Rattus norvegicus) (UniProt P62483). The experiment in a line: inhibitors of rat Kvbeta2 reductase activity – biochemical, NADPH fluorescence, primary screen (AID 622;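 active = fluorescence slope higher than the sample average by over 3 SD, cut at about -0.22 in these data, passing the limit was not always enough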;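 also: slope of raw intensity against log time taken from 70 to 1610 s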). The conditions noted are these: recombinant KvBeta, 4-cyanobenzaldehyde reduction, at 10 µM, stronger effect = higher value.
The target is the same in assay [6]. The experiment in a line: enhancers of rat Kvbeta2 NADPH turnover – biochemical, NADPH fluorescence, primary screen (AID 623;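 active = NADPH fluorescence slope more negative than the mean of all samples by about 3 SD, 99.7% confidence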;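 also: fluorescence intensity change per second fitted from 20 to 320 s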). As to conditions: Recombinant KvBeta, NADPH fluorescence decrease slope, 10 min; at 10 µM; stronger effect = lower value.
Assay [7] addresses Muscarinic acetylcholine receptor M4 (Homo sapiens) (UniProt P08173). The experiment in a line: M4-linked GIRK flux change, two-sided – cell-based, HEK293 M4/GIRK, thallium flux, BTC-AM, M4 allosteric agonist project, primary screen (AID 625;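 active = fluorescence slope after compound addition differing from the mean of all tested samples at 99.7% confidence, mostly higher but some lower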;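 also: thallium influx through GIRK channels coupled to M4 in HEK293 cells with BTC-AM dye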). As to conditions: at 10 µM, actives lie on both sides. In a few lines: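 Material: HEK293 cells with M4 receptor and GIRK channels; Times: cells overnight at 37 °C, BTC-AM loading 1 h, reads 2 min total; Technique: kinetic BTC-AM fluorescence sampled at 1 Hz, 10 s pre-addition baseline; Read-out basis: slope over 15–24 s of trace normalized to starting intensity; Controls: carbachol positive, DMSO negative.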

A short description of assay [8]: inhibitors of larval lipid processing in zebrafish, primary screen, whole organism, PED6 fluorescence, gall bladder and intestine (AID 686).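 Also: larvae 5 to 7 days old with five fish per well; signal comes from phospholipase A2 cleavage of quenched PED6 carried via bile.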 The conditions noted are these: Zebrafish larvae PED6 lipid processing, fluorescence scoring; screened at 20 µM (by protocol). Put shortly: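 Incubation: overnight exposure of larvae to compound plus PED6 / Test system: live zebrafish larvae aged 5-7 days, whole organism / Amount: 5 larvae per well / Read-out basis: visual per-well fluorescence inhibition score / Signal: visual fluorescence microscopy scoring of gall bladder, gut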

Assay [9] can be described thus: loss of swimming-algae plug formation – whole organism, Chlamydomonas reinhardtii, WT vs cilia-less mutant, absorbance, 96-well, primary screen (AID 463189;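 active = inhibition at or above 50% relative to wild type and mutant plate controls; inactive = inhibition below 50%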;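 also: 0% = wild type cc124 cells in DMSO and 100% = ciliumless bld1 mutant cells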). The conditions noted are these: Chlamydomonas reinhardtii gravitaxis, OD600 absorbance, 2 days; at 10 µM; stronger effect = higher value.
The mark [10] stands for this setting: measured here: cell density z-score.
Where [11] appears, read: measured here: nuclear c-Myc green intensity z-score.
The mark [12] stands for this setting: measured here: nuclear pErk red intensity z-score, stronger effect = higher value.

Each structure is given as a SMILES string. The source made the active and inactive calls.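 The calls were made as follows, unless noted: active = a full or partial loss of lipid-probe fluorescence in the fish gall bladder, intestine or both, judged by eye; inactive = no fluorescence loss, or compound toxic to the fish.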

Sequence of Muscarinic acetylcholine receptor M4 (Homo sapiens) (P08173 whole entry, looked up): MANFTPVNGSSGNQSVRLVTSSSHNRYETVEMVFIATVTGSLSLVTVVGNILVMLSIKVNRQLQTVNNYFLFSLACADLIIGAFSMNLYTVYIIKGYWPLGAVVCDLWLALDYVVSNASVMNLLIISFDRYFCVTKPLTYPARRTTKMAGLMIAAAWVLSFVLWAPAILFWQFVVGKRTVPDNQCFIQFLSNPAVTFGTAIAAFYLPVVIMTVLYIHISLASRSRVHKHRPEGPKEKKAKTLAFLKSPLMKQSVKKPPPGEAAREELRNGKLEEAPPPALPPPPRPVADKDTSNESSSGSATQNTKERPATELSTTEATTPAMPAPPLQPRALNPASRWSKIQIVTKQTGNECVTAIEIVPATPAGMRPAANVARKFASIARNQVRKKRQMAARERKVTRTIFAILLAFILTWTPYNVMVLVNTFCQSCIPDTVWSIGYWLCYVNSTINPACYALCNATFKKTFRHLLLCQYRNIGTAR
Sequence of Voltage-gated potassium channel subunit beta-2 (Rattus norvegicus) (P62483 whole entry, looked up): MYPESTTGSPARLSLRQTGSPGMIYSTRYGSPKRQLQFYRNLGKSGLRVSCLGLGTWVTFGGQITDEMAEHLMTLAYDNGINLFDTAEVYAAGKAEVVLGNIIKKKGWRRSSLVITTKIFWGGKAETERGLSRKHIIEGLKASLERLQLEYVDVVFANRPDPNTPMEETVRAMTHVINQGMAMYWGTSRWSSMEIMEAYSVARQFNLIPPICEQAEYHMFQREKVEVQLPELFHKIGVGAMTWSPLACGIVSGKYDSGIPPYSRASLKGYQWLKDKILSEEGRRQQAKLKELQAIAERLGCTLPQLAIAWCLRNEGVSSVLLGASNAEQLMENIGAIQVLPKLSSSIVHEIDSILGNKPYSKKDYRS

Consider `CC1(C)Cc2c(c(N3CCCCC3)[nH]c(=S)c2C#N)CS1`, for which the cell count in assay [1] was 574. Moreover, the inhibition in [1] is -7.8% (inactive); in assay [2], -103% (inactive); in assay [4], -10.6% (inactive); in [9] it was 12.9% (inactive). This compound showed a nuclei count in assay [2] of 151%. The z-score in assay [3] (setting [10]) is -0.509; in assay [3] (setting [11]), -1.94; in assay [3] (setting [12]) it was 0.0392. Also, the figures for the fluorescence slope in [5] and in [7] were -0.479 (inactive) and 0.00629 (inactive), respectively. In addition, in [6], the NADPH fluorescence slope is -0.000148 (inactive). In assay [8], the outcome was inactive.

Regarding `Cc1cc2c(c(=O)n1Cc1ccccn1)C(c1ccc3c(c1)OCO3)C(C#N)=C(N)O2` (stereo unspecified), the cell count in [1] turned out to be 692. Besides, the inhibition is -7.3% (inactive) in assay [1], -44.9% (inactive) in [2], -2.91% (inactive) in assay [4] and 11.3% (inactive) in assay [9]. This compound also yielded a nuclei count in assay [2] of 183%. In addition, the z-score in assay [3] (setting [10]) came to 0.057; in [3] (setting [11]), 2.34; in assay [3] (setting [12]), 0.285. In addition, the fluorescence slope in assay [5] is -0.451 (inactive); in assay [7], 0.00525 (inactive). In [6], the NADPH fluorescence slope is -5.4e-05 (inactive). Also, the result in assay [8] was inactive.

For the compound `Cc1cc(=O)n(CCC(=O)O)c2ccccc12`, in assay [1], the cell count was 722. Besides, the inhibition in assay [1] is -2.6% (inactive); in assay [2], -33.8% (inactive); in assay [4], 5.95% (inactive); in assay [9] it was -13% (inactive). In [2], the nuclei count is 175%. In addition, the z-score in assay [3] (setting [10]) was 1.44; in assay [3] (setting [11]), -0.504; in [3] (setting [12]), -1.75. The fluorescence slope in assay [5] is -0.48 (inactive); in [7] it was 0.0062 (inactive). Moreover, the NADPH fluorescence slope in assay [6] was -8.8e-05 (inactive). The call in assay [8] was inactive.

For `CCOC(=O)c1[nH]c2ccc(OC)cc2c1NC(=O)CCN1CCc2ccccc2C1`, the cell count in assay [1] turned out to be 515. Moreover, the inhibition was -5.3% (inactive) in assay [1], -124% (inactive) in assay [2], 3.42% (inactive) in assay [4] and -5.17% (inactive) in assay [9]. For the same compound, in assay [2], the nuclei count is 136%. For the same compound, the z-score was -0.0545 in [3] (setting [10]), -2.02 in assay [3] (setting [11]) and 1.46 in assay [3] (setting [12]). The results for the fluorescence slope in assay [5] and in assay [7] were -0.323 (inactive) and 0.00491 (inactive), respectively. Moreover, the NADPH fluorescence slope in assay [6] was -3.8e-05 (inactive). Further, the compound was called inactive in assay [8].

Turning to `COCc1[nH]nc2c1C(c1ccc(OC)cc1)C(C#N)=C(N)O2` (stereo unspecified), the cell count in [1] came out at 664. Besides, the inhibition in [1] was -8.1% (inactive); in assay [2], 0.4% (inactive); in assay [4], -4.27% (inactive); in [9] it was 0.628% (inactive). For the same compound, the nuclei count in [2] was 142%. In addition, the z-score is -1.64 in assay [3] (setting [10]), 0.0391 in assay [3] (setting [11]) and -2.4 in [3] (setting [12]). Moreover, the fluorescence slope is -0.477 (inactive) in assay [5] and 0.006 (inactive) in assay [7]. For the same compound, the NADPH fluorescence slope in assay [6] was -6e-05 (inactive). Moreover, in [8], the call was inactive.

Turning to `COC(=O)CC1=C(C(=O)OC)C(c2cccc(OCC(N)=O)c2)C(C#N)=C(N)O1` (stereo unspecified), the cell count in assay [1] is 723. Also, the inhibition in assay [1] was -1% (inactive); in assay [2] it was -67.7% (inactive); in assay [4], 27.5% (inactive); in assay [9] it was 12% (inactive). Moreover, the nuclei count in assay [2] came to 186%. The values for the z-score in assay [3] (setting [10]), in assay [3] (setting [11]) and in assay [3] (setting [12]) were -1.4, 0.109 and 1.84, respectively. Moreover, the fluorescence slope in [5] is -0.432 (inactive); in assay [7] it was 0.00612 (inactive). Also, the NADPH fluorescence slope in [6] is -7e-05 (inactive). In addition, in [8], the compound was classed as inactive.

As for `CCOC(=O)NC(Nc1sc2c(c1C(=O)OC)CCN(C)C2)(C(F)(F)F)C(F)(F)F`, the cell count in [1] amounted to 614. Further, the inhibition was 3.1% (inactive) in assay [1], -20.8% (inactive) in assay [2], 16.5% (inactive) in assay [4] and 36.6% (inactive) in assay [9]. The same compound gave a nuclei count in [2] of 89.6%. In addition, the z-score in [3] (setting [10]) is 0.751; in [3] (setting [11]) it was -0.407; in assay [3] (setting [12]), -0.601. For the same compound, the fluorescence slope in assay [5] is -0.501 (inactive); in assay [7], 0.00619 (inactive). Also, the NADPH fluorescence slope in assay [6] is -3.3e-05 (inactive). The result in assay [8] was inactive.

By inhibition is commonly meant the drop in the measured response relative to a control, in per cent.
